Experimental data from ChEMBL document CHEMBL3124861, “Application of ProTide technology to gemcitabine: a successful approach to overcome the key cancer resistance mechanisms leads to a new agent (NUC-1031) in clinical development” (J Med Chem, 2014).
Activity calls are given as the source filed them. The calls are words filed in the database; no cut-off is given here.

Experiments:
CCRF-CEM = assay: Cytostatic activity against human CEM cells after 72 hrs by coulter counter analysis; format: functional, cell-based
In short: (§1)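 Tumor cell proliferation assay with murine leukemia and human T-lymphoblast cells. IC50 is the concentration that inhibits proliferation by 50%. Values are means of at least two independent experiments.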

L1210 = assay: Cytostatic activity against mouse L1210 cells after 48 hrs by coulter counter analysis; format: functional, cell-based; settings: L1210, 48 h; in short: as §1
MIA PaCa-2 [1] = assay: Cytostatic activity against human MIAPaCa2 cells after 72 hrs by MTS assay; format: functional, cell-based; settings: MIA PaCa-2, 72 h
In short: (§2)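 Pancreatic carcinoma cell proliferation assay. IC50 is the concentration that inhibits tumor cell proliferation by 50%. Values are means of at least two independent experiments.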

BXPC-3 [2] = assay: Cytostatic activity against human BxPC3 cells after 72 hrs by MTS assay; format: functional, cell-based; settings: BXPC-3, 72 h; in short: as §2
MIA PaCa-2 [3] = assay: Ratio of gemcitabine IC50 to compound IC50 for human MIAPaCa2 cells after 72 hrs by MTS assay; format: functional
[4] = Metabolic stability in human liver microsomes assessed as compound remaining at 0.5 uM after 1 hr by HPLC-Ms/Ms analysis; format: ADME; settings: read-out: Stability
In short: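 Compounds incubated with human liver microsomes for 1 h. Percentage of parent remaining measured.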

[5] = Half life in human hepatocytes at 1 uM; format: ADME, cell-based, Hepatocyte
In short: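 Compounds incubated with human hepatocytes. Half-life determined.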

BXPC-3 [6] = assay: Ratio of gemcitabine IC50 to compound IC50 for human BxPC3 cells after 72 hrs by MTS assay; format: functional
[7] = Prodrug activation assessed as carboxypeptidase Y (unknown origin)-mediated formation of (S)-2-((((2R,3R,5R)-5-(4-amino-2-oxopyrimidin-1(2H)-yl)-4,4-difluoro-3-hydroxytetrahydrofuran-2-yl)methoxy)oxidophosphorylamino)propanoate at 3 mg measured within 12 hrs by [31P]-NMR spectroscopic analysis
In short: (§3)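 The prodrug was dissolved in acetone-d6 with Trizma buffer (pH 7.6). A blank spectrum was recorded at 25 °C, then carboxypeptidase Y was added. Conversion was followed by 31P NMR spectra recorded over time, with peaks assigned by chemical shift.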

[8] = Prodrug activation assessed as carboxypeptidase Y (unknown origin)-mediated formation of (S)-2-((((2R,3R,5R)-5-(4-amino-2-oxopyrimidin-1(2H)-yl)-4,4-difluoro-3-hydroxytetrahydrofuran-2-yl)methoxy)oxidophosphorylamino)propanoate at 3 mg measured after 10 mins by [31P]-NMR spectroscopic analysis; in short: as §3
[9] = Prodrug activation assessed as carboxypeptidase Y (unknown origin)-mediated formation of (2S)-2-((((2R,3R,5R)-5-(4-amino-2-oxopyrimidin-1(2H)-yl)-4,4-difluoro-3-hydroxytetrahydrofuran-2-yl)methoxy)(phenoxy)phosphorylamino)propanoate at 3 mg measured within 10 mins by [31P]-NMR spectroscopic analysis; in short: as §3
Serum [10] = assay: Prodrug activation in rat serum assessed as formation of (S)-2-((((2R,3R,5R)-5-(4-amino-2-oxopyrimidin-1(2H)-yl)-4,4-difluoro-3-hydroxytetrahydrofuran-2-yl)methoxy)oxidophosphorylamino)propanoate at 5 mg measured after 6.5 mins by [31P]-NMR spectroscopic analysis; format: cell-free
In short: (§4)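 The prodrug was incubated in human or rat serum and followed over time by 31P NMR. Metabolites were assigned by chemical shift. Human serum spectra were resolved by Lorentz-Gauss deconvolution.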

Mus musculus [11] = assay: Toxicity in Balb/c nude mouse xenografted with human BxPC3 cells assessed as change in body weight at 0.19 to 0.076 mmol/kg, ip administered 2 times per week for 2 weeks measured every week during compound treatment; format: organism-based, BXPC-3; settings: in vivo, 336 h
BXPC-3 [12] = assay: Antitumor activity against human BxPC3 cells xenografted in Balb/c nude mouse assessed as tumor growth inhibition at 0.19 mmol/kg, ip administered every week for 3 weeks; format: functional, organism-based
MIA PaCa-2 [13] = assay: Antitumor activity against human MIAPaCa2 cells xenografted in Balb/c nude mouse assessed as tumor growth inhibition at 0.076 mmol/kg, ip measured on day 7; format: functional, organism-based
MIA PaCa-2 [14] = assay: Antitumor activity against human MIAPaCa2 cells xenografted in Balb/c nude mouse assessed as tumor growth inhibition at 0.19 mmol/kg, ip administered every week for 3 weeks; format: functional, organism-based
Mus musculus [15] = assay: Toxicity in Balb/c nude mouse xenografted with human MIAPaCa2 cells assessed as change in body weight at 0.19 to 0.076 mmol/kg, ip administered 2 times per week for 2 weeks measured every week during compound treatment relative to vehicle-treated control; format: organism-based, MIA PaCa-2; settings: in vivo, 336 h
[16] = Prodrug activation in human BxPC3 cells assessed as formation of dFdCTP after 24 hrs in presence of hENT1 inhibitor NBTI; format: cell-based; settings: bxpc-3, 24 h
In short: (§5)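 Pancreatic cells were exposed to the agent for 24 h, with or without a dCK inhibitor or the hENT1 inhibitor NBTI. Intracellular dFdCTP was measured by UPLC-MS/MS on a C18 column. Elution used a 10 mM ammonium acetate/acetonitrile gradient at 700 μL/min. Detection was by triple-quadrupole heated electrospray, transition m/z 502.0→159.0 at 37 V collision energy.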

[17] = Prodrug activation in human MIAPaCa2 cells assessed as formation of dFdCTP after 24 hrs in presence of dCK inhibitor 2T2D; format: cell-based; settings: mia paca-2, 24 h; in short: as §5
[18] = Prodrug activation in human BxPC3 cells assessed as formation of dFdCTP after 24 hrs in presence of dCK inhibitor 2T2D; format: cell-based; settings: bxpc-3, 24 h; in short: as §5
[19] = Prodrug activation in human MIAPaCa2 cells assessed as formation of dFdCTP after 24 hrs in presence of hENT1 inhibitor NBTI; format: cell-based; settings: mia paca-2, 24 h; in short: as §5
Cytidine deaminase [20] = target: T1, Cytidine deaminase (Homo sapiens, UniProt P32320); assay: Drug degradation assessed as recombinant human cytidine deaminase-mediated dFdU formation at 100 uM measured at 30 mins by UV absorption spectroscopic analysis; format: ADME; settings: 0.5 h
T1 sequence (P32320 whole entry): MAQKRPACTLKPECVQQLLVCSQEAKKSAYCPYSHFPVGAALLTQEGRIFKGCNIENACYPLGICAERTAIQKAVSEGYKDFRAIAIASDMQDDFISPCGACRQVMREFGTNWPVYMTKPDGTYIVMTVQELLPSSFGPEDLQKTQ
In short: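 The nucleoside or prodrug was incubated with cytidine deaminase for 30 min. Deamination was followed by UV absorbance spectra recorded between 220 and 350 nm.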

[21] = Cytotoxicity against human PANC1 cells assessed as cell viability by MTT assay in presence of hENT1 inhibitor dipyridamole; format: functional, cell-based; settings: PANC-1
In short: (§6)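 PANC1 pancreatic cancer cells were grown with the test agent, with or without dipyridamole to block hENT1 nucleoside transport. Viable cells were counted by colorimetric MTT assay, and EC50 was taken as the concentration blocking proliferation by 50%.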

[22] = Cytotoxicity against human PANC1 cells assessed as cell viability by MTT assay in absence of hENT1 inhibitor dipyridamole; format: functional, cell-based; settings: PANC-1; in short: as §6
[23] = Cytotoxicity against human RT112 cells assessed as cell viability by MTT assay in presence of dCK substrate deoxycytidine; format: functional, cell-based; settings: RT-112
In short: (§7)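 RT112 cancer cells were grown with the test agent, with or without 2′-deoxycytidine as a competing dCK substrate to mimic dCK down-regulation. Viable cells were counted by colorimetric MTT assay, and EC50 was taken as the concentration blocking proliferation by 50%.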

[24] = Cytotoxicity against human RT112 cells assessed as cell viability by MTT assay in absence of dCK substrate deoxycytidine; format: functional, cell-based; settings: RT-112; in short: as §7
Serum [25] = assay: Prodrug activation in human serum assessed as formation of (S)-2-((((2R,3R,5R)-5-(4-amino-2-oxopyrimidin-1(2H)-yl)-4,4-difluoro-3-hydroxytetrahydrofuran-2-yl)methoxy)oxidophosphorylamino)propanoate at 5 mg measured after 5.5 hrs by [31P]-NMR spectroscopic analysis; format: cell-free; in short: as §4
Cytidine deaminase [26] = target: T1, Cytidine deaminase; assay: Drug degradation assessed as recombinant human cytidine deaminase-mediated dFdU formation at 100 uM measured within 2 mins by UV absorption spectroscopic analysis; format: ADME
In short: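 Compound or gemcitabine incubated with cytidine deaminase. UV absorption scanned at 220–350 nm over 30 min. Deamination to dFdU is read as an absorbance shift from 267 to 257 nm.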

RT-112 = assay: Ratio of EC50 for human RT112 cells in presence of dCK substrate deoxycytidine to EC50 for human RT112 cells in absence of dCK substrate deoxycytidine; format: functional
In short: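 RT112 cells exposed to compound with or without the dCK substrate 2′-deoxycytidine, which competes for dCK activity. Viable cells counted by colorimetric MTT assay. EC50 is the concentration blocking cell proliferation, compared between the two conditions.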

CC(C)OC(=O)[C@H](C)NP(=O)(OC[C@H]1O[C@@H](n2ccc(N)nc2=O)C(F)(F)[C@@H]1O)Oc1ccccc1 (stereo not given in full)
IC50 (CCRF-CEM): > 5 µM | IC50 (L1210): > 5 µM | IC50 (MIA PaCa-2 [1]): > 5 µM | IC50 (BXPC-3 [2]): > 5 µM

CCCCCOC(=O)[C@H](C)NP(=O)(OC[C@H]1O[C@@H](n2ccc(N)nc2=O)C(F)(F)[C@@H]1O)Oc1ccccc1 (stereo not given in full)
IC50 (CCRF-CEM): 0.08 µM | IC50 (L1210): 0.024 µM

CCCCCCOC(=O)[C@H](C)NP(=O)(OC[C@H]1O[C@@H](n2ccc(N)nc2=O)C(F)(F)[C@@H]1O)Oc1ccccc1 (stereo not given in full)
IC50 (CCRF-CEM): 0.081 µM | IC50 (L1210): 0.016 µM

C[C@H](NP(=O)(OC[C@H]1O[C@@H](n2ccc(N)nc2=O)C(F)(F)[C@@H]1O)Oc1ccccc1)C(=O)OCC(C)(C)C (stereo not given in full)
IC50 (CCRF-CEM): 0.44 µM | IC50 (L1210): 0.39 µM | IC50 (MIA PaCa-2 [1]): 1.41 µM | IC50 (BXPC-3 [2]): 0.36 µM

C[C@H](NP(=O)(OC[C@H]1O[C@@H](n2ccc(N)nc2=O)C(F)(F)[C@@H]1O)Oc1ccccc1)C(=O)OC1CCCCC1 (stereo not given in full)
IC50 (CCRF-CEM): 0.42 µM | IC50 (L1210): 0.6 µM

CCCCCOC(=O)C(C)(C)NP(=O)(OC[C@H]1O[C@@H](n2ccc(N)nc2=O)C(F)(F)[C@@H]1O)Oc1cccc2ccccc12 (stereo not given in full)
IC50 (CCRF-CEM): 0.13 µM | IC50 (L1210): 0.16 µM

CCCCCCOC(=O)[C@H](C)NP(=O)(OC[C@H]1O[C@@H](n2ccc(N)nc2=O)C(F)(F)[C@@H]1O)Oc1cccc2ccccc12 (stereo not given in full)
IC50 (CCRF-CEM): 0.075 µM | IC50 (L1210): 0.022 µM

C[C@H](NP(=O)(OC[C@H]1O[C@@H](n2ccc(N)nc2=O)C(F)(F)[C@@H]1O)Oc1cccc2ccccc12)C(=O)OC1CCCC1 (stereo not given in full)
IC50 (CCRF-CEM): 0.11 µM | IC50 (L1210): 0.18 µM | IC50 (MIA PaCa-2 [1]): 0.46 µM | IC50 (BXPC-3 [2]): 0.15 µM | Ratio IC50 (MIA PaCa-2 [3]): 2

C[C@H](NP(=O)(OC[C@H]1O[C@@H](n2ccc(N)nc2=O)C(F)(F)[C@@H]1O)Oc1cccc2ccccc12)C(=O)OC1CCCCC1 (stereo not given in full)
IC50 (CCRF-CEM): 0.14 µM | IC50 (L1210): 0.32 µM

C[C@H](NP(=O)(OC[C@H]1O[C@@H](n2ccc(N)nc2=O)C(F)(F)[C@@H]1O)Oc1cccc2ccccc12)C(=O)OCc1ccccc1 (stereo not given in full)
remaining at 1 h, 0.5 µM [4]: 1% | half-life at 1 µM [5]: 1.32 h | IC50 (CCRF-CEM): 0.1 µM | IC50 (L1210): 0.035 µM | IC50 (MIA PaCa-2 [1]): 0.57 µM | IC50 (BXPC-3 [2]): 0.24 µM | Ratio IC50 (BXPC-3 [6]): 2 | Ratio IC50 (MIA PaCa-2 [3]): 2

CCCCCOC(=O)[C@H](C)NP(=O)(OC[C@H]1O[C@@H](n2ccc(N)nc2=O)C(F)(F)[C@@H]1O)Oc1cccc2ccccc12 (stereo not given in full)
IC50 (CCRF-CEM): 0.073 µM | IC50 (L1210): 0.03 µM

C[C@H](NP(=O)(OC[C@H]1O[C@@H](n2ccc(N)nc2=O)C(F)(F)[C@@H]1O)Oc1ccccc1)C(=O)OCc1ccccc1 (stereo not given in full) [FOSGEMCITABINE PALABENAMIDE]
Drug metabolism [7]: Active | Drug metabolism [8]: Active | Drug metabolism [9]: Active | IC50 (CCRF-CEM): 0.1 µM | IC50 (L1210): 0.035 µM | IC50 (MIA PaCa-2 [1]): 0.44 µM | IC50 (BXPC-3 [2]): 0.15 µM | Drug metabolism (Serum [10]): Active | Activity (Mus musculus [11]): Non-toxic | TGI (BXPC-3 [12]): Active | TGI (MIA PaCa-2 [13]): Active | TGI (MIA PaCa-2 [14]): Active | Activity (Mus musculus [15]): < 4% | Drug metabolism [16]: Active | Drug metabolism [17]: Active | Drug metabolism [18]: Active | Drug metabolism [19]: Active | Stability (Cytidine deaminase [20]): Stable | EC50 [21]: 162 µM | EC50 [22]: 190 µM | EC50 [23]: 0.0007 µM | EC50 [24]: 0.0002 µM | Drug metabolism (Serum [25]): Active

Nc1ccn([C@@H]2O[C@H](CO)[C@@H](O)C2(F)F)c(=O)n1 [GEMCITABINE]
IC50 (CCRF-CEM): 0.086 µM | IC50 (MIA PaCa-2 [1]): 1.04 µM | IC50 (BXPC-3 [2]): 0.67 µM | Activity (Mus musculus [11]): Non-toxic | TGI (BXPC-3 [12]): inactive | TGI (MIA PaCa-2 [13]): Active | TGI (MIA PaCa-2 [14]): Active | Drug metabolism [16]: Not Active | Drug metabolism [17]: Not Active | Drug metabolism [18]: Not Active | Drug metabolism [19]: Not Active | Stability (Cytidine deaminase [26]): Unstable | EC50 [21]: > 2000 µM | EC50 [22]: 611 µM | Ratio EC50 (RT-112): 75 | EC50 [23]: 0.105 µM | EC50 [24]: 0.0014 µM
